ChEMBL document CHEMBL2321824, “5-((1-Aroyl-1H-indol-3-yl)methylene)-2-thioxodihydropyrimidine-4,6(1H,5H)-diones as potential anticancer agents with anti-inflammatory properties” (2013)

What was measured:
Format in all cases: functional
UO-31 = test: Cytotoxicity against human UO31 cells; conditions: for CC50: read-out: LC50 (the source's name)
Procedure, shortened: (§1)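 Tested in the NCI 60 human tumor cell line panel (leukemia, NSCLC, colon, CNS, melanoma, ovarian, renal, prostate and breast lines) at five doses. A single-dose pre-screen at 10 μM selected which compounds went on. Effect was plotted against log10 drug concentration for each line. GI50 is the molar concentration giving 50% growth inhibition; LC50 is the concentration killing 50% of cells.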

HOP-92 = test: Cytotoxicity against human HOP92 cells; conditions: for CC50: read-out: LC50 (the source's name); procedure, shortened: as §1
MOLT-4 = test: Cytotoxicity against human MOLT4 cells; conditions: for CC50: read-out: LC50 (the source's name); procedure, shortened: as §1
NCI/ADR-RES = test: Cytotoxicity against human NCI/ADR-RES cells; conditions: for CC50: read-out: LC50 (the source's name); procedure, shortened: as §1
OVCAR-3 = test: Cytotoxicity against human OVCAR3 cells; conditions: for CC50: read-out: LC50 (the source's name); procedure, shortened: as §1
M14 = test: Cytotoxicity against human M14 cells; procedure, shortened: as §1
MDA-MB-435 = test: Cytotoxicity against human MDA-MB-435 cells; conditions: for CC50: read-out: LC50 (the source's name)
Procedure, shortened: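 Tested in the NCI 60 human tumor cell line panel (leukemia, NSCLC, colon, CNS, melanoma, ovarian, renal, prostate and breast lines) at five doses. A single-dose pre-screen at 10 μM selected which compounds went on. Effect was plotted against log10 drug concentration for each line.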

LOX IMVI = test: Cytotoxicity against human LOXIMVI cells; conditions: for CC50: read-out: LC50 (the source's name); procedure, shortened: as §1
SF-539 = test: Cytotoxicity against human SF539 cells; conditions: for CC50: read-out: LC50 (the source's name); procedure, shortened: as §1
SF-268 = test: Cytotoxicity against human SF268 cells; procedure, shortened: as §1
HCT-15 = test: Cytotoxicity against human HCT15 cells; conditions: for CC50: read-out: LC50 (the source's name); procedure, shortened: as §1
HCT-116 = test: Cytotoxicity against human HCT116 cells; conditions: for CC50: read-out: LC50 (the source's name); procedure, shortened: as §1
SR = test: Cytotoxicity against human SR cells; procedure, shortened: as §1
K562 = test: Cytotoxicity against human K562 cells; procedure, shortened: as §1
CCRF-CEM = test: Cytotoxicity against human CCRF-CEM cells; conditions: for CC50: read-out: LC50 (the source's name); procedure, shortened: as §1
HL-60(TB) = test: Cytotoxicity against human HL-60(TB) cells; procedure, shortened: as §1
DU-145 = test: Cytotoxicity against human DU145 cells; conditions: for CC50: read-out: LC50 (the source's name); procedure, shortened: as §1
SK-MEL-5 = test: Cytotoxicity against human SK-MEL-5 cells; procedure, shortened: as §1
UACC-62 = test: Cytotoxicity against human UACC62 cells; conditions: for CC50: read-out: LC50 (the source's name); procedure, shortened: as §1
U-251 = test: Cytotoxicity against human U251 cells; conditions: for CC50: read-out: LC50 (the source's name); procedure, shortened: as §1
KM12 = test: Cytotoxicity against human KM12 cells; conditions: for CC50: read-out: LC50 (the source's name); procedure, shortened: as §1
HOP-62 = test: Cytotoxicity against human HOP62 cells; conditions: for CC50: read-out: LC50 (the source's name); procedure, shortened: as §1

| SMILES | GI50 (NCI/ADR-RES) [µM] | CC50 (NCI/ADR-RES) [µM] | GI50 (OVCAR-3) [µM] | CC50 (OVCAR-3) [µM] | GI50 (M14) [µM] | LC50 (M14) [µM] | CC50 (MDA-MB-435) [µM] | GI50 (LOX IMVI) [µM] | CC50 (LOX IMVI) [µM] | GI50 (SF-539) [µM] | CC50 (SF-539) [µM] | GI50 (SF-268) [µM] | GI50 (HCT-15) [µM] | CC50 (HCT-15) [µM] | GI50 (HCT-116) [µM] | GI50 (SR) [µM] | GI50 (K562) [µM] | GI50 (CCRF-CEM) [µM] | CC50 (CCRF-CEM) [µM] | GI50 (HL-60(TB)) [µM] | also measured |
| --- | --- | --- | --- | --- | --- | --- | --- | --- | --- | --- | --- | --- | --- | --- | --- | --- | --- | --- | --- | --- | --- |
| O=C1NC(=S)NC(=O)C1=Cc1cn(C(=O)c2cccc3ccccc23)c2ccccc12 | 2.59 | > 100 | 2.46 | > 100 | 3.22 | 9.23 | 46.2 | 3.59 | > 100 | 3.58 | 55.6 | 3.68 | 3.6 | 58.6 | 2.9 | 2.74 | 3.71 | 3.35 | > 100 | 3.36 | GI50 (UO-31): 3.93 µM; CC50 (UO-31): > 100 µM; GI50 (HOP-92): 1.3 µM; CC50 (HOP-92): 44.8 µM; GI50 (MOLT-4): 3.49 µM; CC50 (MOLT-4): 79 µM; GI50 (MDA-MB-435): 1.91 µM; LC50 (SF-268): 50.7 µM; CC50 (HCT-116): > 100 µM; LC50 (SR): 44.8 µM; LC50 (K562): > 100 µM; LC50 (HL-60(TB)): > 100 µM |
| COc1ccc(C(=O)n2cc(C=C3C(=O)NC(=S)NC3=O)c3cc(OC)ccc32)cc1 | 2.91 | – | 1.26 | > 50 | 2.03 | – | 3.86 | 1.86 | > 50 | 2.56 | > 50 | 2.65 | 1.8 | > 50 | 1.95 | 1.45 | 2.55 | 2.23 | > 50 | 3.91 | GI50 (DU-145): 2.41 µM; CC50 (DU-145): > 50 µM; GI50 (SK-MEL-5): 2.31 µM; GI50 (UACC-62): 2.33 µM; CC50 (UACC-62): > 50 µM; GI50 (U-251): 1.93 µM; CC50 (U-251): > 50 µM; GI50 (KM12): 1.99 µM; CC50 (KM12): > 50 µM; GI50 (HOP-62): 3.12 µM; CC50 (HOP-62): > 50 µM |
| COc1ccc2c(c1)c(C=C1C(=O)NC(=S)NC1=O)cn2C(=O)c1cccc2ccccc12 | 3.14 | > 100 | 2.38 | 20.9 | 1.91 | > 100 | 12 | 3.8 | > 100 | 3.23 | > 100 | 2.3 | 3.1 | > 100 | 3.35 | 3.32 | 3.52 | 3.31 | > 100 | 3.47 | GI50 (UO-31): 3.72 µM; CC50 (UO-31): > 100 µM; GI50 (HOP-92): 1.09 µM; CC50 (HOP-92): > 100 µM; GI50 (MOLT-4): 3.95 µM; CC50 (MOLT-4): > 100 µM; GI50 (MDA-MB-435): 2.01 µM; LC50 (SF-268): > 100 µM; CC50 (HCT-116): > 100 µM; LC50 (SR): > 100 µM; LC50 (K562): > 100 µM; LC50 (HL-60(TB)): > 100 µM |
| COc1ccc2c(c1)c(C=C1C(=O)NC(=S)NC1=O)cn2C(=O)c1ccccc1Br | 3.23 | > 100 | 2.77 | 33.1 | 3.52 | > 100 | 8.43 | 2.92 | 47.9 | 3 | 57.8 | 3.86 | 3.83 | 89.9 | 3.76 | 2.55 | 3.8 | 4 | > 100 | 3.24 | GI50 (DU-145): 3.01 µM; CC50 (DU-145): 53.6 µM; GI50 (SK-MEL-5): 3.47 µM; LC50 (SK-MEL-5): > 50 µM; GI50 (UACC-62): 3.38 µM; CC50 (UACC-62): 39.6 µM; GI50 (MDA-MB-435): 1.77 µM; GI50 (U-251): 3.09 µM; CC50 (U-251): 42.1 µM; LC50 (SF-268): 52.2 µM; GI50 (KM12): 3.87 µM; CC50 (KM12): 51.9 µM; CC50 (HCT-116): > 100 µM; LC50 (SR): > 100 µM; GI50 (HOP-62): 3.59 µM; CC50 (HOP-62): 64.3 µM; LC50 (K562): > 100 µM; LC50 (HL-60(TB)): > 100 µM |
